Experimental data published in ChEMBL document CHEMBL1123822, “Lysosomotropic agents. 7. Broad-spectrum antifungal activity of lysosomotropic detergents” (1987).
Converted amounts (≈) assume the structure as drawn.

Legend:
Assay type in all cases: functional
Fusarium oxysporum = assay: The compound was evaluated for zone inhibition against Fusarium oxysporum (MF4014) using disk diffusion assay
Summary of the method: (§1)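 Filter-paper disks (6.2 mm) loaded with 25 μL of a 250 μg/mL methanol solution, dried at room temperature, laid on seeded agar and rewet with 25 μL 10% aqueous Me₂SO. Media were unbuffered, pH ca. 4.5–5.6: potato dextrose agar for filamentous fungi, sabouraud dextrose agar for yeasts, unless noted. Inhibition zone diameter read after overnight incubation, ±1 mm. Zone edges scored fuzzy, slightly hazy, hazy or very hazy.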

Ustilago maydis = assay: The compound was evaluated for zone inhibition against Ustilago zeae (MF1996) using disk diffusion assay; 28 Fuzzy edges; summary of the method: as §1
Candida tropicalis [1] = assay: The compound was evaluated for zone inhibition against Candida tropicalis MY1012 using disk diffusion assay; 25 Fuzzy edges
Summary of the method: (§2)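 Disk diffusion: 25 μL of 250 μg/mL drug in methanol on 6.2 mm paper disks, dried at room temperature, placed on seeded agar and rewet with 25 μL 10% aqueous Me₂SO. Zones were read after overnight incubation, ±1 mm. Media were unbuffered, pH ca. 4.5–5.6: potato dextrose agar for filamentous fungi, Sabouraud dextrose for yeasts, unless YNB (76 mM ammonium sulfate, sole nitrogen source) or YED is named. Zone edges were scored fuzzy, slightly hazy, hazy or very hazy.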

Cryptococcus neoformans [2] = assay: The compound was tested for antifungal activity against Cryptococcus neoformans MY1051 using agar dilution assay
Summary of the method: (§3)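 Standardized agar dilution on Kimmig agar with 5% glycerol. Detergents solubilized in 10% Me2SO; desoxycholate-stabilized amphotericin B diluted and titrated in sterile distilled water. Twofold dilutions in sterile distilled water gave final agar concentrations of 128 to 0.06 μg/mL. Error limit ±1 dilution stage.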

Cryptococcus neoformans [3] = assay: The compound was tested for antifungal activity against Cryptococcus neoformans MY1146 using agar dilution assay; summary of the method: as §3
Penicillium [4] = assay: The compound was evaluated for zone inhibition against Penicillium sp (MF5020) using disk diffusion assay; 21 Fuzzy edges; summary of the method: as §1
Papiliotrema laurentii [5] = assay: The compound was evaluated for zone inhibition against Cryptococcus laurentii MY1077 using disk diffusion assay; 22 Fuzzy edges; summary of the method: as §1
Candida albicans [6] = assay: The compound was tested for antifungal activity against Candida albicans MY1055 using agar dilution assay
Summary of the method: (§4)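 Standardized agar dilution in Kimmig agar with 5% glycerol. Lysosomotropic detergents solubilized in 10% Me₂SO. Twofold serial dilutions in sterile distilled water gave final agar concentrations of 128 to 0.06 μg/mL. Stated error ±1 dilution stage.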

Candida albicans [7] = assay: The compound was tested for antifungal activity against Candida albicans My1029 using agar dilution assay; summary of the method: as §4
Kluyveromyces marxianus [8] = assay: The compound was evaluated for zone inhibition against Kluyveromyces fragilis MY1113 using disk diffusion assay; 13 Fuzzy edges; summary of the method: as §1
Candida albicans [9] = assay: The compound was tested for antifungal activity against Candida albicans MY1013 using agar dilution assay; summary of the method: as §4
Nakaseomyces glabratus [10] = assay: The compound was tested for antifungal activity against Torulopsis glabrata MY1059 using agar dilution assay; summary of the method: as §3
Candida albicans [11] = assay: The compound was tested for antifungal activity against Candida stellatoidea MY1017 using agar dilution assay; summary of the method: as §3
Saccharomyces cerevisiae [12] = assay: The compound was evaluated for mean zone diameter (inhibition) against yeast at the concentration of 125 ug/mL
Summary of the method: (§5)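 Filter-paper disk diffusion (6.2 mm disks) with drug in methanol at the stated level, 25 μL per disk. Disks were air-dried at room temperature, laid on seeded agar, rewet with 25 μL 10% aqueous Me₂SO and incubated overnight. Media were unbuffered, pH ca. 4.5–5.6. The panel was 21 yeasts and 21 filamentous fungi. Zones of 0 mm were excluded from means.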

Rhizomucor miehei = assay: The compound was evaluated for zone inhibition against Rhizomucor miehei (MF4784) using disk diffusion assay; summary of the method: as §1
Candida albicans [13] = assay: The compound was tested for antifungal activity against Candida albicans MY0992 using agar dilution assay; summary of the method: as §4
Trichoderma viride = assay: The compound was evaluated for zone inhibition against Trichoderma lignorum (MF3560) using disk diffusion assay; 24 Fuzzy edges; summary of the method: as §1
Kluyveromyces marxianus [14] = assay: The compound was tested for antifungal activity against Candida pseudotropicalis MY1040 using agar dilution assay; summary of the method: as §4
Saccharomyces cerevisiae [15] = assay: The compound was evaluated for mean zone diameter (inhibition) against yeast at the concentration of 250 ug/mL; summary of the method: as §5
Candida tropicalis [16] = assay: The compound was tested for antifungal activity against Candida tropicalis MY1011 using agar dilution assay; summary of the method: as §3
Naganishia albida = assay: The compound was evaluated for zone inhibition against Cryptococcus albidus MY1070 using disk diffusion assay; 23 Fuzzy edges; summary of the method: as §2
Penicillium [17] = assay: The compound was evaluated for zone inhibition against Penicillium sp (MF5016) using disk diffusion assay; 25 Fuzzy edges; summary of the method: as §1
Cephalosporium = assay: The compound was evaluated for zone inhibition against Cephalosporium sp (MF4641) using disk diffusion assay; summary of the method: as §2
Nakaseomyces glabratus [18] = assay: The compound was evaluated for zone inhibition against Torulopsis glabrata MY1062 using disk diffusion assay; summary of the method: as §1
Aspergillus fumigatus = assay: The compound was tested for antifungal activity against Aspergillus fumigatus MF4839 using agar dilution assay; summary of the method: as §4
Phoma = assay: The compound was evaluated for zone inhibition against Phoma sp (MF4332) using disk diffusion assay; 23 Fuzzy edges; summary of the method: as §1
Diutina rugosa = assay: The compound was tested for antifungal activity against Candida rugosa MY1022 using agar dilution assay; summary of the method: as §4
Saccharomyces cerevisiae [19] = assay: The compound was tested for antifungal activity against Saccharomyces cerevisiae MY1027 using agar dilution assay; summary of the method: as §3
Penicillium [20] = assay: The compound was evaluated for zone inhibition against Penicillium sp (MF5014) using disk diffusion assay; 22 Fuzzy edges; summary of the method: as §1
Saccharomyces cerevisiae [21] = assay: The compound was evaluated for mean zone diameter (inhibition) against yeast at the concentration of 62.5 ug/mL; summary of the method: as §5
Papiliotrema laurentii [22] = assay: The compound was evaluated for zone inhibition against Cryptococcus laurentii MY1074 using disk diffusion assay; 16 slightly hazy; summary of the method: as §1
[23] = test system: Meyerozyma guilliermondii; assay: The compound was tested for antifungal activity against Candida guilliermondii MY1019 using agar dilution assay; summary of the method: as §4
Aspergillus flavus = assay: The compound was tested for antifungal activity against Aspergillus flavus MF0383 using agar dilution assay; summary of the method: as §4
Candida albicans [24] = assay: The compound was tested for antifungal activity against Candida albicans MY1058 using agar dilution assay; summary of the method: as §4
Trichoderma = assay: The compound was evaluated for zone inhibition against Trichoderma sp (MF4064) using disk diffusion assay; summary of the method: as §1
Candida parapsilosis [25] = assay: The compound was tested for antifungal activity against Candida parapsilosis MY1010 using agar dilution assay; details: Lodderomyces parapsilosis; summary of the method: as §4
Candida tropicalis [26] = assay: The compound was tested for antifungal activity against Candida tropicalis MY1012 using agar dilution assay; summary of the method: as §3
Candida parapsilosis [27] = assay: The compound was tested for antifungal activity against Candida parapsilosis MY1009 using agar dilution assay; details: Lodderomyces parapsilosis; summary of the method: as §4
Cercospora beticola = assay: The compound was evaluated for zone inhibition against Cercospora beticola (MF4608) using disk diffusion assay; 22 Fuzzy edges; summary of the method: as §2
Pichia kudriavzevii = assay: The compound was tested for antifungal activity against Candida krusei MY1020 using agar dilution assay; summary of the method: as §4
Penicillium italicum = assay: The compound was tested for antifungal activity against Penicillium italicum MF2819 using agar dilution assay; summary of the method: as §3
Saccharomyces cerevisiae [28] = assay: The compound was evaluated for zone inhibition against Saccharomyces cerevisiae MY410 using disk diffusion assay; 9 Fuzzy edges; summary of the method: as §1
Saccharomyces cerevisiae [29] = assay: The compound was evaluated for zone inhibition against Saccharomyces cerevisiae YED MY34 using disk diffusion assay; summary of the method: as §1

Question: With `CCCCCCCCCCCCn1ccnc1` as the molecule, how does the Inhibition zone (Fusarium oxysporum) read?
Answer: 18 mm

Question: And the Inhibition zone (Ustilago maydis)?
Answer: 28 mm

Question: And the Inhibition zone (Candida tropicalis [1])?
Answer: 25 mm

Question: What about the MIC (Cryptococcus neoformans [2]) of the same molecule?
Answer: 4 µg/mL (≈ 16.9 µM)

Question: What about the MIC (Cryptococcus neoformans [3]) of the same molecule?
Answer: 4 µg/mL (≈ 16.9 µM)

Question: And the Inhibition zone (Penicillium [4])?
Answer: 21 mm

Question: And the Inhibition zone (Papiliotrema laurentii [5])?
Answer: 22 mm

Question: What about the MIC (Candida albicans [6]) of the same molecule?
Answer: 32 µg/mL (≈ 135 µM)

Question: What about the MIC (Candida albicans [7]) of the same molecule?
Answer: 32 µg/mL (≈ 135 µM)

Question: And the Inhibition zone (Kluyveromyces marxianus [8])?
Answer: 13 mm

Question: What about the MIC (Candida albicans [9]) of the same molecule?
Answer: 16 µg/mL (≈ 67.7 µM)

Question: What about the MIC (Nakaseomyces glabratus [10]) of the same molecule?
Answer: 16 µg/mL (≈ 67.7 µM)

Question: And the MIC (Candida albicans [11])?
Answer: 16 µg/mL (≈ 67.7 µM)

Question: And the Inhibition zone (Saccharomyces cerevisiae [12])?
Answer: 15.8 mm

Question: And the Inhibition zone (Rhizomucor miehei)?
Answer: 15 mm

Question: What about the MIC (Candida albicans [13]) of the same molecule?
Answer: 32 µg/mL (≈ 135 µM)

Question: And the Inhibition zone (Trichoderma viride)?
Answer: 24 mm

Question: What about the MIC (Kluyveromyces marxianus [14]) of the same molecule?
Answer: 16 µg/mL (≈ 67.7 µM)

Question: What about the Inhibition zone (Saccharomyces cerevisiae [15]) of the same molecule?
Answer: 16.8 mm

Question: What about the MIC (Candida tropicalis [16]) of the same molecule?
Answer: 32 µg/mL (≈ 135 µM)

Question: And the Inhibition zone (Naganishia albida)?
Answer: 23 mm

Question: And the Inhibition zone (Penicillium [17])?
Answer: 25 mm

Question: And the Inhibition zone (Cephalosporium)?
Answer: 13 mm

Question: And the Inhibition zone (Nakaseomyces glabratus [18])?
Answer: 11 mm

Question: What about the MIC (Aspergillus fumigatus) of the same molecule?
Answer: 16 µg/mL (≈ 67.7 µM)

Question: What about the Inhibition zone (Phoma) of the same molecule?
Answer: 23 mm

Question: And the MIC (Diutina rugosa)?
Answer: 32 µg/mL (≈ 135 µM)

Question: And the MIC (Saccharomyces cerevisiae [19])?
Answer: 8 µg/mL (≈ 33.8 µM)

Question: What about the Inhibition zone (Penicillium [20]) of the same molecule?
Answer: 22 mm

Question: What about the Inhibition zone (Saccharomyces cerevisiae [21]) of the same molecule?
Answer: 14.4 mm

Question: What about the Inhibition zone (Papiliotrema laurentii [22]) of the same molecule?
Answer: 16 mm

Question: And the MIC [23]?
Answer: 16 µg/mL (≈ 67.7 µM)

Question: And the MIC (Aspergillus flavus)?
Answer: 16 µg/mL (≈ 67.7 µM)

Question: What about the MIC (Candida albicans [24]) of the same molecule?
Answer: 32 µg/mL (≈ 135 µM)

Question: What about the Inhibition zone (Trichoderma) of the same molecule?
Answer: 18 mm

Question: And the MIC (Candida parapsilosis [25])?
Answer: 16 µg/mL (≈ 67.7 µM)

Question: And the MIC (Candida tropicalis [26])?
Answer: 8 µg/mL (≈ 33.8 µM)

Question: And the MIC (Candida parapsilosis [27])?
Answer: 32 µg/mL (≈ 135 µM)

Question: And the Inhibition zone (Cercospora beticola)?
Answer: 22 mm

Question: What about the MIC (Pichia kudriavzevii) of the same molecule?
Answer: 32 µg/mL (≈ 135 µM)

Question: What about the MIC (Penicillium italicum) of the same molecule?
Answer: 4 µg/mL (≈ 16.9 µM)

Question: What about the Inhibition zone (Saccharomyces cerevisiae [28]) of the same molecule?
Answer: 9 mm

Question: What about the Inhibition zone (Saccharomyces cerevisiae [29]) of the same molecule?
Answer: 15 mm
